Here are results for one compound from ChEMBL document CHEMBL3593176, “Design and biological evaluation of novel 4-(2-fluorophenoxy)quinoline derivatives bearing an imidazolone moiety as c-Met kinase inhibitors” (Bioorg Med Chem, 2015).

Test [1] can be described thus: cells. To be noted: Homo sapiens, NCI-H460, 72 h.
The target of test [2] is Mast/stem cell growth factor receptor Kit (Homo sapiens, UniProt P10721). Briefly: Inhibition of c-Kit (unknown origin) using poly (Glu, Tyr) 4:1 as substrate after 30 mins by HTRF assay. In short, it runs like this: (§1)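 Purified tyrosine kinase with poly(Glu,Tyr) 4:1 substrate (20 µg/mL) and ATP (10 mM solution) in 50 mM HEPES pH 7.0 buffer containing DTT, MgCl₂, MnCl₂, 0.1% NaN₃; compounds at various concentrations in 1% DMSO. Inhibition normalised to enzyme-free and uninhibited controls; IC50 from inhibition curves.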

For test [3], the target named is Macrophage-stimulating protein receptor (Homo sapiens, UniProt Q04912). Briefly: Inhibition of Ron (unknown origin) using poly (Glu, Tyr) 4:1 as substrate after 30 mins by HTRF assay. The gist of the method:
as §1

The nature of test [4]: Potency index, ratio of foretinib IC50 to compound IC50 for human H460 cells. It is filed as functional.
A further test relates to MKN-45. Briefly: Potency index, ratio of foretinib IC50 to compound IC50 for human MKN45 cells. The class given is functional.
The test system of another test is A549. Briefly: cells. The note with it: Homo sapiens, A549, 72 h.
Test [5] is described as follows: cells. To be noted: Homo sapiens, MKN-45, 72 h.
The target of test [6] is Epidermal growth factor receptor (Homo sapiens, UniProt P00533). Briefly: Inhibition of EGFR (unknown origin) using poly (Glu, Tyr) 4:1 as substrate after 30 mins by HTRF assay. In short, it runs like this:
as §1

The target of test [7] is Hepatocyte growth factor receptor (Homo sapiens, UniProt P08581). Briefly: Inhibition of c-Met (unknown origin) using poly (Glu, Tyr) 4:1 as substrate after 30 mins by HTRF assay.
The target of test [8] is Vascular endothelial growth factor receptor 2 (Homo sapiens, UniProt P35968). Briefly: Inhibition of VEGFR-2 (unknown origin) using poly (Glu, Tyr) 4:1 as substrate after 30 mins by HTRF assay.
The next test relates to HT-29. Briefly: cells. The note with it: Homo sapiens, HT-29, 72 h.
The target in test [9] is T1, Receptor-type tyrosine-protein kinase FLT3 (Homo sapiens, UniProt P36888).
T1 sequence (P36888 whole entry): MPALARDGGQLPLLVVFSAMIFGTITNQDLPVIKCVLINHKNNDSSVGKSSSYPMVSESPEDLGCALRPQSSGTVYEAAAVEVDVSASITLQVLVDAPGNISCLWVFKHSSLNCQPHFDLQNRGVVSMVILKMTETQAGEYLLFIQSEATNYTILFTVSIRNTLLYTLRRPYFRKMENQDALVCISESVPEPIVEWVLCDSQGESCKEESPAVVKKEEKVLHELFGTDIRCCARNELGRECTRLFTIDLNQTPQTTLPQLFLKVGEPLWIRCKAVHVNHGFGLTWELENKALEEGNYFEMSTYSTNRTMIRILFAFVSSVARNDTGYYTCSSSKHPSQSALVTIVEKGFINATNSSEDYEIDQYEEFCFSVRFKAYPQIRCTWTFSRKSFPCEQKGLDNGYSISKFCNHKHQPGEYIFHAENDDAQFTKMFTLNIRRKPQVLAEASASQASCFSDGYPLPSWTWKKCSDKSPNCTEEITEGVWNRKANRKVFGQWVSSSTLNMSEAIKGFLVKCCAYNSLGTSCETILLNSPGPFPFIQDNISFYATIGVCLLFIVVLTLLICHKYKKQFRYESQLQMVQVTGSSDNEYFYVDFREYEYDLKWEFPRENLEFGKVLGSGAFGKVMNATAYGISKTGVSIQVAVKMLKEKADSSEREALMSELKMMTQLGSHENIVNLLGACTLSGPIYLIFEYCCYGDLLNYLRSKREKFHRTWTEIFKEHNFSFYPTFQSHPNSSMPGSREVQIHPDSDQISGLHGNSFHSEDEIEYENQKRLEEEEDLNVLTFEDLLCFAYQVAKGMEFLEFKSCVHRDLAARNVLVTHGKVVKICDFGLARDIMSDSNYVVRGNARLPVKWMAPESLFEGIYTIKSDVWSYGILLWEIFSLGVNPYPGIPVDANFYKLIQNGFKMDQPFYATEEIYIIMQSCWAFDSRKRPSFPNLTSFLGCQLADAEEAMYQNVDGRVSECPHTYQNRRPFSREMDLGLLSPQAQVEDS
Briefly: Inhibition of FLT-3 (unknown origin) using poly (Glu, Tyr) 4:1 as substrate after 30 mins by HTRF assay.

Structures are written as SMILES.

Chain of Hepatocyte growth factor receptor (P08581 whole entry): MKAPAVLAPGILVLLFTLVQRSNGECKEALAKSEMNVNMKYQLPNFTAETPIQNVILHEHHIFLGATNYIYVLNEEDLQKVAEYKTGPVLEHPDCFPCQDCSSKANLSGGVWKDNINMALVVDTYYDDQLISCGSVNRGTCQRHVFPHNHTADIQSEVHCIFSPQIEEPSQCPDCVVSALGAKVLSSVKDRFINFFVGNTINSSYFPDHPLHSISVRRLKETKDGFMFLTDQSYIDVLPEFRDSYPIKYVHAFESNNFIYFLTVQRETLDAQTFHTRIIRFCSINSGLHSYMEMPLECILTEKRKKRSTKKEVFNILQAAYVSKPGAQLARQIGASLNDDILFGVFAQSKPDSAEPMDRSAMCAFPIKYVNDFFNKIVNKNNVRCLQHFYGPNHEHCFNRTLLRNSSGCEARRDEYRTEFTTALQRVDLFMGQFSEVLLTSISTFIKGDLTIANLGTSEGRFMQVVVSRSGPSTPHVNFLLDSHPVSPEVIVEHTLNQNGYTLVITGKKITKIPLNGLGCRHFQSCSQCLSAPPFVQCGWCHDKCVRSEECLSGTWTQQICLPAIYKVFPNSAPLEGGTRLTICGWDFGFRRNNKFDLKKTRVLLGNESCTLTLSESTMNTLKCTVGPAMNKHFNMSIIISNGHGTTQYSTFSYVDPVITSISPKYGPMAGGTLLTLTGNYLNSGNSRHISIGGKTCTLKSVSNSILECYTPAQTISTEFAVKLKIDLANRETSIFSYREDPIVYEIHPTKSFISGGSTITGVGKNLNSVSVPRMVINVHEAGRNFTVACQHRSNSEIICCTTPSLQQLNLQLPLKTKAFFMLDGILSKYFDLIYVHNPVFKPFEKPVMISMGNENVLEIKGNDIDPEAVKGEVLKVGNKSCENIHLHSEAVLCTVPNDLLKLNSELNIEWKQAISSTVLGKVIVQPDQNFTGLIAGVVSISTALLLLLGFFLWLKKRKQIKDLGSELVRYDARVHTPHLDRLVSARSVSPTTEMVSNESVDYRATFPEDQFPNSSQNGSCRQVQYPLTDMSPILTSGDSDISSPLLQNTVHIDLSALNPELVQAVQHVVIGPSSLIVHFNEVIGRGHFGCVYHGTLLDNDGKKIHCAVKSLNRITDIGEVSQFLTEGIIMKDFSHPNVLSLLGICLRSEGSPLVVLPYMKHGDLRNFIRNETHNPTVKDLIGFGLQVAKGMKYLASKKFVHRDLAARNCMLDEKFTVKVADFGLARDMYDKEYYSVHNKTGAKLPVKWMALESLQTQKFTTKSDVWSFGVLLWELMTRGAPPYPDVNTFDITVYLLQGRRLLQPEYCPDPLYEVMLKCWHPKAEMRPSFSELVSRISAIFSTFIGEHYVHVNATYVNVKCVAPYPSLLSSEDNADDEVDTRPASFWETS
Chain of Epidermal growth factor receptor (P00533 whole entry): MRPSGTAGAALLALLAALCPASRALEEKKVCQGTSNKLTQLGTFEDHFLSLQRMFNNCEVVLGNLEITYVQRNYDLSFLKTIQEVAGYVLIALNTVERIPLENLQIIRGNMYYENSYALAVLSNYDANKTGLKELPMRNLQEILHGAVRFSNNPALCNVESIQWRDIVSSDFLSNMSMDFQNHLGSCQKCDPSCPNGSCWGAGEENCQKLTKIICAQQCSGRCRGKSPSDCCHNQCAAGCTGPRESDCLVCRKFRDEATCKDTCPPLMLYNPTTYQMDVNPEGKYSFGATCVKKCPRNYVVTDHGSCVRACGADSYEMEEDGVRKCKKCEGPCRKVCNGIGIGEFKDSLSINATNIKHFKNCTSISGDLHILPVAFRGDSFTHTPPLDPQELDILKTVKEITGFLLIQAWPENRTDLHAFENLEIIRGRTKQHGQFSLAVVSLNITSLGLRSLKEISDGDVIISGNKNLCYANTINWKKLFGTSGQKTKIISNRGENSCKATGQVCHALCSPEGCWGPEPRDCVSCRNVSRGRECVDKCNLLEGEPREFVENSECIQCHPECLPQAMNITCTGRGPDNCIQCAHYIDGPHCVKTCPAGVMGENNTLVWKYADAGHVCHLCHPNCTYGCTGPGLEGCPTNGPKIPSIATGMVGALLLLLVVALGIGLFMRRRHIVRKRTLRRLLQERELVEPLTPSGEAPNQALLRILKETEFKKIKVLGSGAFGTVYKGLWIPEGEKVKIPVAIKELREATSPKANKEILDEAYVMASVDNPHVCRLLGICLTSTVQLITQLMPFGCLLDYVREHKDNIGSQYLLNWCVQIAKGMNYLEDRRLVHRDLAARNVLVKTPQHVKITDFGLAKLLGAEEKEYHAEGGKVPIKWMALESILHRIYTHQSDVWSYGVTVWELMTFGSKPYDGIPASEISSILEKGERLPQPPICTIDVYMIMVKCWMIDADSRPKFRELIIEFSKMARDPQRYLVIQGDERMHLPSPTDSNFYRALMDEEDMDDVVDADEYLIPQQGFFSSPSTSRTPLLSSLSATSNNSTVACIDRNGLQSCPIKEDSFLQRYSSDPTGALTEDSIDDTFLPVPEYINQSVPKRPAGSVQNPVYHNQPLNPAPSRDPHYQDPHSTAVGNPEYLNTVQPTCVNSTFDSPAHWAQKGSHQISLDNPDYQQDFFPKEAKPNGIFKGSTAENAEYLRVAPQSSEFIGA
Chain of Mast/stem cell growth factor receptor Kit (P10721 whole entry): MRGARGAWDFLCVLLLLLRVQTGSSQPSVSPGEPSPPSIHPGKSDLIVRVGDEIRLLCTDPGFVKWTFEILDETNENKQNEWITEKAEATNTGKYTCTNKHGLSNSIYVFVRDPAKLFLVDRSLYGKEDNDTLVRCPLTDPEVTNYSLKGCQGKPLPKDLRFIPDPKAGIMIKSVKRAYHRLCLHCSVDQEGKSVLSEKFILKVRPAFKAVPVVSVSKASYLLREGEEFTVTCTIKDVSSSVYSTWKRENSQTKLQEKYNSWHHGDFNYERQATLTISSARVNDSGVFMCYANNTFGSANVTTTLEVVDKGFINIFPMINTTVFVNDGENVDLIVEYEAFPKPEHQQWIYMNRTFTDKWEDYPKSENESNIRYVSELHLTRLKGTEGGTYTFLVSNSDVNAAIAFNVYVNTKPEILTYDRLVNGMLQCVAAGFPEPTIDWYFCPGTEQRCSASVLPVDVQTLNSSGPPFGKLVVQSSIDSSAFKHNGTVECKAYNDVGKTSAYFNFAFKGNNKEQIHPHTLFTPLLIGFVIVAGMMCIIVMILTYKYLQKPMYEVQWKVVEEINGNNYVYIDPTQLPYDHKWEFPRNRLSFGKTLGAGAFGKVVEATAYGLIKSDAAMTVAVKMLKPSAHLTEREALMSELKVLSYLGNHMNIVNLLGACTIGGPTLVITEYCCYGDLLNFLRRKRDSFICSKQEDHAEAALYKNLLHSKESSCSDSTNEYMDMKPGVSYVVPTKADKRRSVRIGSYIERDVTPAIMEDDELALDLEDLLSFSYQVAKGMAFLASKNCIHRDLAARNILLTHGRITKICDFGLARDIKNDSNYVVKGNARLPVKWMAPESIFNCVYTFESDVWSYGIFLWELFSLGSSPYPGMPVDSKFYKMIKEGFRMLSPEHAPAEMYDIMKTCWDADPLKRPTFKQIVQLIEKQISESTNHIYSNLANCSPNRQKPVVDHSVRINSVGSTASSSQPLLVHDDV
Chain of Vascular endothelial growth factor receptor 2 (P35968 whole entry): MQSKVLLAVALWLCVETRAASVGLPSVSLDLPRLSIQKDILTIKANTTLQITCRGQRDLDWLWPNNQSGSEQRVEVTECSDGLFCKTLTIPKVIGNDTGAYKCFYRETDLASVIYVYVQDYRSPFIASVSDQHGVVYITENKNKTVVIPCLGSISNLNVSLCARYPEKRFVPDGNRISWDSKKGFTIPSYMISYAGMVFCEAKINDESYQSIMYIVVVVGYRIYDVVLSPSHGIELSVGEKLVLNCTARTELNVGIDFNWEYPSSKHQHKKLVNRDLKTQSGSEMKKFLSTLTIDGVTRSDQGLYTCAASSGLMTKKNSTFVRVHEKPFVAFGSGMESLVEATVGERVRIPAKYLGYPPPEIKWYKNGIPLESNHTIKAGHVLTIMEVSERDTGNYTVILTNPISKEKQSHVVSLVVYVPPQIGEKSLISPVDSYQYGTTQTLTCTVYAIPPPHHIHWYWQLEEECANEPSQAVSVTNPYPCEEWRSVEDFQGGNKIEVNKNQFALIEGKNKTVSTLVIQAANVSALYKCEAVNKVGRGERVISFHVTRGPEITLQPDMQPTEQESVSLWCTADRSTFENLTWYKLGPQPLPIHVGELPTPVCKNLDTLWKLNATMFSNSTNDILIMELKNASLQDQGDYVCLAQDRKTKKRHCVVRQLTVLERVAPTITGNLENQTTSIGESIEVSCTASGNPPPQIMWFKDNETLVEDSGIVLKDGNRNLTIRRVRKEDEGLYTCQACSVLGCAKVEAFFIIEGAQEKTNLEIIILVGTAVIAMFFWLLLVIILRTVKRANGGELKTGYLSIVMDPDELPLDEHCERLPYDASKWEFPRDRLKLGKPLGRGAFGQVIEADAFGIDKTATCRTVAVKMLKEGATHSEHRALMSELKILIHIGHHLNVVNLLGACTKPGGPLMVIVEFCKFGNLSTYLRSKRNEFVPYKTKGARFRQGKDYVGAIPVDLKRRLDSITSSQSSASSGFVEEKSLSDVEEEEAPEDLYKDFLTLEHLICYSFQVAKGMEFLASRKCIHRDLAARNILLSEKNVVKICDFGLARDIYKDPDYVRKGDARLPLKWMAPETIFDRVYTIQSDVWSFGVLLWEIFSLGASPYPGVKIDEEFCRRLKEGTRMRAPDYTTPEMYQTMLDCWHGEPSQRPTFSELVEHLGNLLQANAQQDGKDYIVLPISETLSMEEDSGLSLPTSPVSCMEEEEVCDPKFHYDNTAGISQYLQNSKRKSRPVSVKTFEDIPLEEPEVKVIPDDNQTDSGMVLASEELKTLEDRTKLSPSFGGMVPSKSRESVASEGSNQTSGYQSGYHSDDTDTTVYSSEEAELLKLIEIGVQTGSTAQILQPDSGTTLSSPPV

Regarding `COc1cc2c(Oc3ccc(NC(=O)c4[nH]c(=O)n(-c5ccccc5Cl)c4C)cc3F)ccnc2cc1OCCCN1CCN(C)CC1`, the IC50 in “cells [1]” is 100 nM; in test [2], 38.2 nM; in test [3] it was 270 nM; in the test with A549, 250 nM; in “cells [5]”, 14 nM; in test [6] it was over 100000 nM. Moreover, the IC50 in [7] was found to be 1.42 nM; in test [8], 92.6 nM; in the test on HT-29, 86 nM; in test [9] it was 134 nM. Besides, the entries for the “Ratio IC50” value (in [4]; with MKN-45) were 2.1 and 8.6, respectively.
